What was measured:
[1] = target: Sigma non-opioid intracellular receptor 1 (Rattus norvegicus, UniProt Q9R0C9); assay: Displacement of (+)-[3H]pentazocine from sigma 1 receptor in rat brain membranes by competitive binding assay; format: cell membranes
In short: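 Sigma-1 competition binding used rat brain membranes as receptor material with (+)-[3H]pentazocine as radioligand. Ki was derived by Cheng–Prusoff from at least three independent experiments, each in triplicate, and is reported as mean ± SD.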

[2] = Displacement of [3H]ditolylguanidine from sigma 2 receptor in rat liver membrane by competitive binding assay; format: cell membranes
In short: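 Sigma-2 competition binding used rat liver membranes with [3H]ditolylguanidine as radioligand. 10 µM dextrallorphan was present to mask sigma-1 sites. Ki was derived by Cheng–Prusoff from at least three independent experiments, each in triplicate, and is reported as mean ± SD.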

Sigma non-opioid intracellular receptor 1, sequence (Q9R0C9 whole entry): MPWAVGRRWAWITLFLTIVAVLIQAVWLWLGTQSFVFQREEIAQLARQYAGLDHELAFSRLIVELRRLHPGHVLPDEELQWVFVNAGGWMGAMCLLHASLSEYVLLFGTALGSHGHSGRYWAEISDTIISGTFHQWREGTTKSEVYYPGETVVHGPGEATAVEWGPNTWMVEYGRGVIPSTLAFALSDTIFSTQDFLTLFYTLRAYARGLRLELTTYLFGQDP

Compound	Ki [1] [nM]	Ki [2] [nM]
O=[N+]([O-])c1ccc(CN2CCN(Cc3ccc4c(c3)OCO4)CC2)cc1	0.43	40.5
Cc1ccc(CN2CCN(Cc3ccc4c(c3)OCO4)CC2)cc1	0.91	49.8

Source: ChEMBL document CHEMBL1772977, “Synthesis and biological evaluation of novel 4-benzylpiperazine ligands for sigma-1 receptor imaging” (Bioorg Med Chem, 2011)
